The record followed here is ChEMBL document CHEMBL4325842, “Design, synthesis, and biological evaluation of novel aminopyrimidinylisoindolines as AXL kinase inhibitors” (Bioorg Med Chem Lett, 2018).

The target of test [1] is Hepatocyte growth factor receptor (Homo sapiens) (UniProt P08581). In words: Inhibition of human c-MET at 10 uM using KKKSPGEYVNIEFG as substrate by [gamma-33P]-ATP assay relative to control. In short, it runs like this:
(§1)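 Kinase-panel profiling (50 oncogenic kinases) run by an outside contract service. The test compound was tested at a single concentration of 10 μM. Percent inhibition was calculated as 100 minus % remaining activity.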

The target in test [2] is Serine/threonine-protein kinase B-raf (Homo sapiens) (UniProt P15056). The test can be described thus: Inhibition of human BRAF at 10 uM using MEK1 (K97R) as substrate by [gamma-33P]-ATP assay relative to control. The essentials: (§2)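 Commercial kinase panel screen at a single concentration of 10 μM. % inhibition was calculated as 100 minus % activity.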
In test [3] the target is RAC-alpha serine/threonine-protein kinase (Homo sapiens) (UniProt P31749). The test can be described thus: Inhibition of human AKT1 at 10 uM using KGSGSGRPRTSSFAEG as substrate by [gamma-33P]-ATP assay relative to control. In short, it runs like this: as §2
Test [4] has as its system OVCAR-3. In words: Antiproliferative activity against human OVCAR3 cells after 2 days by spectrophotometric analysis. Format: functional. The conditions noted are these: OVCAR-3, 48 h. In short, it runs like this:
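Cells from ATCC were kept in RPMI 1640 with 5% FBS. They were exposed to graded concentrations in DMSO/RPMI for 48 h at 37 C under 5% CO2, then fixed with 50% trichloroacetic acid. Cellular protein was read at 540 nm at time zero and at 48 h, with and without compound. TGI (100% growth inhibition) was taken from the concentration-response curve.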

Test [5] relates to PANC-1. In words: Antiproliferative activity against human PANC1 cells after 2 days by spectrophotometric analysis. Format: functional. The conditions noted are these: PANC-1, 48 h.
The test system of test [6] is IMR-32. The test can be described thus: Antiproliferative activity against human IMR32 cells after 2 days by spectrophotometric analysis. Format: functional. The settings on record: IMR-32, 48 h.
Test [7] concerns the target Tyrosine-protein kinase receptor UFO (Homo sapiens) (UniProt P30530). In words: Inhibition of human AXL at 10 uM using EAIYAAPFAKKK as substrate by [gamma-33P]-ATP assay relative to control. In short, it runs like this:
as §2

Test [8] addresses Tyrosine-protein kinase Mer (Homo sapiens, UniProt Q12866). The test can be described thus: Inhibition of human MER using poly[Glu:Tyr] (4:1) as substrate by [gamma-33P]-ATP assay.
Test [9] concerns NOMO-1. The test can be described thus: Antiproliferative activity against human NOMO1 cells after 2 days by spectrophotometric analysis. Format: functional. The conditions noted are these: NOMO-1, 48 h.
For test [10], the target named is Tyrosine-protein kinase receptor TYRO3 (Homo sapiens, UniProt Q06418). In words: Inhibition of human TYRO3 using poly[Glu:Tyr] (4:1) as substrate by [gamma-33P]-ATP assay.
The target in test [11] is Serine/threonine-protein kinase PLK1 (Homo sapiens, UniProt P53350). The test can be described thus: Inhibition of human PLK1 using casein as substrate by [gamma-33P]-ATP assay.
Test [12] deals with Tyrosine-protein kinase SYK (Homo sapiens, UniProt P43405). The test can be described thus: Inhibition of human SYK using poly[Glu:Tyr] (4:1) as substrate by [gamma-33P]-ATP assay.
Test [13] addresses T1, Tyrosine-protein kinase receptor UFO (Homo sapiens, UniProt P30530).
T1 sequence (P30530 whole entry): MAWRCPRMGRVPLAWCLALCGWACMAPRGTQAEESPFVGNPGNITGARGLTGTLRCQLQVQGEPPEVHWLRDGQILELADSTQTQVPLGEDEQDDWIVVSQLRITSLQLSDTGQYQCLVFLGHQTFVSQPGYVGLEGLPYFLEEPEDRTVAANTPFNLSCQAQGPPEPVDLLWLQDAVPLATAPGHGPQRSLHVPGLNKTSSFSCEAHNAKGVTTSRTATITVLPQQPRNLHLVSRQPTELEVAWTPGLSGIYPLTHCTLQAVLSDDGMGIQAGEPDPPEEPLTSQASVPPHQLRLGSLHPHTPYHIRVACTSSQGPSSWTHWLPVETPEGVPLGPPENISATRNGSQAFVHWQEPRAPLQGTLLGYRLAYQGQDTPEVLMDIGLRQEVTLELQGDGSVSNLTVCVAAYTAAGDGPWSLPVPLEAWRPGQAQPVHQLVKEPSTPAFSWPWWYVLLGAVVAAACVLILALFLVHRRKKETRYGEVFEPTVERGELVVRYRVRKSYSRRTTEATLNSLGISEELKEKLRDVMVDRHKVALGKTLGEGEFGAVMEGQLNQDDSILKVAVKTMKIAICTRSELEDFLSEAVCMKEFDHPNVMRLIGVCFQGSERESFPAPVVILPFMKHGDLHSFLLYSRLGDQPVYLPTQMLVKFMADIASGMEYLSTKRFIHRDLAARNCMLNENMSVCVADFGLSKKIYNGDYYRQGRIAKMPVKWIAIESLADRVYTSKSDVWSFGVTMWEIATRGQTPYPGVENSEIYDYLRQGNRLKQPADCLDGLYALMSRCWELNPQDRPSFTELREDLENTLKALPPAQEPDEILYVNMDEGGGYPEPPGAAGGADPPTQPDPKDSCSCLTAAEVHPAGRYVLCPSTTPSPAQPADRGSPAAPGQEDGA
In words: Inhibition of human AXL using EAIYAAPFAKKK as substrate by [gamma-33P]-ATP assay.

The target of test [14] is Tyrosine-protein kinase ABL1 (Homo sapiens) (UniProt P00519). The test can be described thus: Inhibition of human ABL1 at 10 uM using EAIYAAPFAKKK as substrate by [gamma-33P]-ATP assay relative to control. In short, it runs like this:
as §2

The target in test [15] is T2, Focal adhesion kinase 1 (Homo sapiens, UniProt Q05397). In words: Inhibition of human FAK using poly[Glu:Tyr] (4:1) as substrate by [gamma-33P]-ATP assay.
Target sequence in this assay (Q05397 whole entry): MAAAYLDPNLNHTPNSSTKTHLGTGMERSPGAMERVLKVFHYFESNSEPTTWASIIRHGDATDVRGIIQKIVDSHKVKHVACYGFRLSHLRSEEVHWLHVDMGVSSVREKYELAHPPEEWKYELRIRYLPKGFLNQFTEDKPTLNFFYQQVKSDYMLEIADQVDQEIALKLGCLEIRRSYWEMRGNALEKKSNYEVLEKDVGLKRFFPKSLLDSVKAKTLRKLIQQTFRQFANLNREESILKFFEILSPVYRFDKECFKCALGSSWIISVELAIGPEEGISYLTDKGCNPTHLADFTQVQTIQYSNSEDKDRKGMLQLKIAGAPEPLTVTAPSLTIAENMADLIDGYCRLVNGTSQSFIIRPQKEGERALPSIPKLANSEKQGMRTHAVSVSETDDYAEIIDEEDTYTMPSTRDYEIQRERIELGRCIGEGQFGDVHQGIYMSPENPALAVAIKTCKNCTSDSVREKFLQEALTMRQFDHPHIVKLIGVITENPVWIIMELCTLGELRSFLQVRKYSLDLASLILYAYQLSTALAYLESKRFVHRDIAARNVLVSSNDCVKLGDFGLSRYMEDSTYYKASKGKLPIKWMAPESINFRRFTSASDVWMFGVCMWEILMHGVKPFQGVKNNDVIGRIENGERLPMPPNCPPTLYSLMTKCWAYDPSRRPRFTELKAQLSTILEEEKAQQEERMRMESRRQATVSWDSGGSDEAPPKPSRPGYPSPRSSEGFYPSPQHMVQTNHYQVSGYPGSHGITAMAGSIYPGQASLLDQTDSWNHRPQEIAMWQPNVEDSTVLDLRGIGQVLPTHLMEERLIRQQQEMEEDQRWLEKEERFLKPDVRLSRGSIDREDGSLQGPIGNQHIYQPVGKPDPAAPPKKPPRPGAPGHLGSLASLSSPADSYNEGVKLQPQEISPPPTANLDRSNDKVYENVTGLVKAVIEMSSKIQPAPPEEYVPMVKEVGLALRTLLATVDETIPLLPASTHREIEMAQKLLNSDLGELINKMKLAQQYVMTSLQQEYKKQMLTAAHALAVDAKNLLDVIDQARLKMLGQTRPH
Test [16] concerns the target Tyrosine-protein kinase JAK1 (Homo sapiens) (UniProt P23458). In words: Inhibition of human JAK1 at 10 uM using poly[Glu:Tyr] (4:1) as substrate by [gamma-33P]-ATP assay relative to control. In short, it runs like this:
as §2

For test [17], the target named is Aurora kinase A (Homo sapiens) (UniProt O14965). The test can be described thus: Inhibition of human AuroraA at 10 uM using [H-LRRASLG] as substrate by [gamma-33P]-ATP assay relative to control. The essentials:
as §2

In test [18] the target is T2, Focal adhesion kinase 1. The test can be described thus: Inhibition of human FAK at 10 uM using poly[Glu:Tyr] (4:1) as substrate by [gamma-33P]-ATP assay relative to control. The essentials: as §2
The test system of test [19] is HCC78. The test can be described thus: Antiproliferative activity against human HCC78 cells after 2 days by spectrophotometric analysis. Format: functional. The settings on record: HCC78, 48 h.
The target of test [20] is Serine/threonine-protein kinase 26 (Homo sapiens) (UniProt Q9P289). In words: Inhibition of human MST4 at 10 uM using MBP as substrate by [gamma-33P]-ATP assay relative to control. In short, it runs like this: as §2
Test [21] concerns the target Ribosomal protein S6 kinase beta-1 (Homo sapiens) (UniProt P23443). In words: Inhibition of human RPS6KB1 at 10 uM using KKRNRTLTK as substrate by [gamma-33P]-ATP assay relative to control. In short, it runs like this: as §1
For test [22], the system named is MDA-MB-231. The test can be described thus: Antiproliferative activity against human MDA-MB-231 cells after 2 days by spectrophotometric analysis. Format: functional. The conditions noted are these: MDA-MB-231, 48 h.

Chain of Hepatocyte growth factor receptor (Homo sapiens) (P08581 whole entry): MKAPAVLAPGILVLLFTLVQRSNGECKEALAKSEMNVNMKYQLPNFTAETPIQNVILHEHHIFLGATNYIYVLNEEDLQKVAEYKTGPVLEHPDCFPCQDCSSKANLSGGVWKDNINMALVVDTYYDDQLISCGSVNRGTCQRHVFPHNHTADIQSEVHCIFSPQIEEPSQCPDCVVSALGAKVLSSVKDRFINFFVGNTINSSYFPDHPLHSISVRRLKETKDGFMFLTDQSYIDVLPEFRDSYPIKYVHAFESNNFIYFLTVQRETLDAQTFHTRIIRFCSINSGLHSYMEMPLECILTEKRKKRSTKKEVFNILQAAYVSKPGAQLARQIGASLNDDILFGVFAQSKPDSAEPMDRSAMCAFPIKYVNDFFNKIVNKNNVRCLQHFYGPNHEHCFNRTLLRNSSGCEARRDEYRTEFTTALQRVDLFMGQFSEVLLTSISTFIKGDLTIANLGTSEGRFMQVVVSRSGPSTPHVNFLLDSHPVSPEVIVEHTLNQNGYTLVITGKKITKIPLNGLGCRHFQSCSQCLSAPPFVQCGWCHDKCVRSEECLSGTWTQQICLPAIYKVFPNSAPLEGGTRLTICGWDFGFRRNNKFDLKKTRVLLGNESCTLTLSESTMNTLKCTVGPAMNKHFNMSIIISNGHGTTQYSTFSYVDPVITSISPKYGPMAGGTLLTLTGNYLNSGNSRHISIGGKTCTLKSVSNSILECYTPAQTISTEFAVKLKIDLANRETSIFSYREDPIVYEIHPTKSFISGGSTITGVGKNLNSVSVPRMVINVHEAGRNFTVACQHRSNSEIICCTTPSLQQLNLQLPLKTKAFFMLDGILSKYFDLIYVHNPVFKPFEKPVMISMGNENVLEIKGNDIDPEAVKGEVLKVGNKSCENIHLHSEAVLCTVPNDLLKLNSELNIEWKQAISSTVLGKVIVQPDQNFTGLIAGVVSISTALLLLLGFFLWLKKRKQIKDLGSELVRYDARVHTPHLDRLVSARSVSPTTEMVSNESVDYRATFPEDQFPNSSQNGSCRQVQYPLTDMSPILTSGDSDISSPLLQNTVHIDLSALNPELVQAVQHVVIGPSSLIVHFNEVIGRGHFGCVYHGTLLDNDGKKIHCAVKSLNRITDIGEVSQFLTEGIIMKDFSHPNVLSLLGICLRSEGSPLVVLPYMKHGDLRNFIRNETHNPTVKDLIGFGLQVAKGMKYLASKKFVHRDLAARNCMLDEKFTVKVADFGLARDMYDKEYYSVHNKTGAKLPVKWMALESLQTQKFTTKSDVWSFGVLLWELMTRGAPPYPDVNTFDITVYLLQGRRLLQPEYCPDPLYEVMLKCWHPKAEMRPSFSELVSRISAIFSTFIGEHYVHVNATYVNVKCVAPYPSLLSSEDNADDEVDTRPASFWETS
Chain of Tyrosine-protein kinase Mer (Q12866 whole entry): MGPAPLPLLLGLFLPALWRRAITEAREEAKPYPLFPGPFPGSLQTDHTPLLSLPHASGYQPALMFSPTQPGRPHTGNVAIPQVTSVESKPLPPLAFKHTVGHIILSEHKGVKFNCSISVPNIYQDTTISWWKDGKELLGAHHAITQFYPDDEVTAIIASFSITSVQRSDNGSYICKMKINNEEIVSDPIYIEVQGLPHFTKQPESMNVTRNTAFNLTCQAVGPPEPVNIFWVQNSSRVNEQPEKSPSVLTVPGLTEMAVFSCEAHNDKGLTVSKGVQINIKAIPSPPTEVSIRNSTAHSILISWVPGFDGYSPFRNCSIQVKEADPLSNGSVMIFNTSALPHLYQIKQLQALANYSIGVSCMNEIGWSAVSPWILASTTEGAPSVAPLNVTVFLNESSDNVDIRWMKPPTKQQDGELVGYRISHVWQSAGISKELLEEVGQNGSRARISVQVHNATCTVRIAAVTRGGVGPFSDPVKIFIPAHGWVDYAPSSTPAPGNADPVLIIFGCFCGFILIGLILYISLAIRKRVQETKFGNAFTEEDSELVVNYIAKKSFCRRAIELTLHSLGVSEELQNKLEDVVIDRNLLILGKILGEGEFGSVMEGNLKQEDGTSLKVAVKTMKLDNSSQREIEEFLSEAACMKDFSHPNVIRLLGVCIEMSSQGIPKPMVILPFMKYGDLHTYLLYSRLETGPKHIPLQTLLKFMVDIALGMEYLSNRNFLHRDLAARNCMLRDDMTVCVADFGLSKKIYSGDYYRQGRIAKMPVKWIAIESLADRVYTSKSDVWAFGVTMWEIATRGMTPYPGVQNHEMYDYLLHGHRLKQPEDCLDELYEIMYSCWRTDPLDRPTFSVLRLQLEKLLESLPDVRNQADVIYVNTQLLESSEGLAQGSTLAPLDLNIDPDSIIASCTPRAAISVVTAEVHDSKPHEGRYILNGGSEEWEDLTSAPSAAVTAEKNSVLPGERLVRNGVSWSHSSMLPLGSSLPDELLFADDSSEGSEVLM
Chain of Tyrosine-protein kinase ABL1 (Homo sapiens) (P00519 whole entry): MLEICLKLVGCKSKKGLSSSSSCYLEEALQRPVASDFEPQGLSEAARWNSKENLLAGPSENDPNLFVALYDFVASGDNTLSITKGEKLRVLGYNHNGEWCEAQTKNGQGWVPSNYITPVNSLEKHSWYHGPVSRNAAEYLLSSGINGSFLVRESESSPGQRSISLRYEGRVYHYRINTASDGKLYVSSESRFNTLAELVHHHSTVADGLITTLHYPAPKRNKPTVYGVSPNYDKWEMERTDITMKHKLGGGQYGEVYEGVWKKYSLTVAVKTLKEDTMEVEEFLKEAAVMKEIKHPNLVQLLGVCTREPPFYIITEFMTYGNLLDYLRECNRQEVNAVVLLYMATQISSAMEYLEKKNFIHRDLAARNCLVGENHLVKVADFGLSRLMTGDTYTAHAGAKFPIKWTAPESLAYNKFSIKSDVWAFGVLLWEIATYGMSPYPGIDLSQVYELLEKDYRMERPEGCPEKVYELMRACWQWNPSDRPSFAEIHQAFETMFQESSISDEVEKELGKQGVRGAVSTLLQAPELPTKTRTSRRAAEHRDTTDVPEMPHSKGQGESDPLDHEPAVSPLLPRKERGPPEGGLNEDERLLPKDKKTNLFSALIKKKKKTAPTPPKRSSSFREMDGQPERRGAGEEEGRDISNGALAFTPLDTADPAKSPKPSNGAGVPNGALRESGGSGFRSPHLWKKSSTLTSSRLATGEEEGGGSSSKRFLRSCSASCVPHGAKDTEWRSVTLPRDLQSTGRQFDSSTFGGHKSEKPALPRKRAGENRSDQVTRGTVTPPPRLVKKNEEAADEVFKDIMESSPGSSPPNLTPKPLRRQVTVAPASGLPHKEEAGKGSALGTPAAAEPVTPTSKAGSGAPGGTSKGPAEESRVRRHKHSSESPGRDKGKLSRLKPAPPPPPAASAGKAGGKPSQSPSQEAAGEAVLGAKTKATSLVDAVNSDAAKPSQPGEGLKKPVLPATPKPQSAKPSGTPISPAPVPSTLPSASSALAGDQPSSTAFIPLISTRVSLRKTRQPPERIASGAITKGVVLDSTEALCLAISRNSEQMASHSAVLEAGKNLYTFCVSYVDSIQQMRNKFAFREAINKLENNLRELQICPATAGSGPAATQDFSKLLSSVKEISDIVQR
Chain of Serine/threonine-protein kinase 26 (Homo sapiens) (Q9P289 2-416 limits assumed): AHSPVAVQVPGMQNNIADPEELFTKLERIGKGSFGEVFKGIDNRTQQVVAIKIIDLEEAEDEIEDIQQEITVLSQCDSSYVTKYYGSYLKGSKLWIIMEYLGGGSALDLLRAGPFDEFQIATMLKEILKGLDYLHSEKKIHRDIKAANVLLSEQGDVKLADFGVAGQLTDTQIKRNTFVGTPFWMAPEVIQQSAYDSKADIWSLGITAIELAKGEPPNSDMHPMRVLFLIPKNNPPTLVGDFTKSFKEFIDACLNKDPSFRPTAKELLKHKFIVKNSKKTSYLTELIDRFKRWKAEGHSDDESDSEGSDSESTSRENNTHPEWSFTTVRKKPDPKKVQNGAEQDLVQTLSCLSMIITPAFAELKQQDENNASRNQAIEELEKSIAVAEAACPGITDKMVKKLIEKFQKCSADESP

For orientation: inhibition means the relative decrease from the control value, in per cent. For orientation: GI50 means the concentration at which growth is held to half of that of the control. A high value points to lower sensitivity of the cells. In general, IC50 refers to the point on the concentration scale where inhibition reaches its midpoint. Lower therefore signals greater potency. Take `CC(=O)N1CCN(c2ccc(Nc3ncc(C(F)(F)F)c(N4Cc5cccc(N(C)S(C)(=O)=O)c5C4)n3)cc2)CC1`: the inhibition was 17.9% in test [1]; 6.7% in [2]; -3.6% in [3]; 92.1% in test [7]; 63.1% in test [14]; 75.4% in test [16]. Further, the inhibition in test [17] is 95.3%; in [18], 96.4%; in test [20], 25.3%; in test [21], 65.5%. Besides, the GI50 in [4] was 0.97 µM; in test [5], 0.43 µM; in test [6], 0.26 µM; in test [9], 3.8 µM; in test [19], 5.2 µM; in test [22], 0.5 µM. In addition, the half-maximal inhibitory concentration (IC50) in test [8] is 0.025 µM; in test [10], 0.05 µM; in [11], 0.0088 µM; in test [12], 0.0051 µM; in test [13], below 0.0005 µM; in test [15], 0.011 µM.
